Experimental findings from ChEMBL document CHEMBL3085685, “In vitro and in vivo antileishmanial and trypanocidal studies of new N-benzene- and N-naphthalenesulfonamide derivatives” (J Med Chem, 2013) are described below.

The source made the active and inactive calls. The calls are words filed in the database; no cut-off is given here.

Series [1] is described as follows: Selectivity index, ratio of CC50 for mouse J774 cells to IC50 for extracellular promastigote stage of Leishmania amazonensis MHOM/Br/79/Maria. In kind it is functional.
The test system of series [2] is Trypanosoma cruzi. The experiment in a line: Trypanocidal activity against intracellular amastigote stage of Trypanosoma cruzi CL-B5 infected in mouse NCTC-929 cells assessed as reduction of parasite load after 7 days by CPRG-based colorimetric analysis. As to conditions: nctc-929.
The test system of series [3] is Leishmania infantum. Briefly: Leishmanicidal activity against intracellular amastigote stage of Leishmania infantum MCAN/ES/96/BCN150 infected in mouse J774 cells assessed as reduction of parasite load after 48 hrs by resazurin dye-based fluorometric analysis. In kind it is functional, organism-based. As to conditions: Leishmania infantum, MCAN/ES/96/BCN150, J774, 48 h; read-out: IC50. In a few lines: (§1)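 J774 macrophages (5 × 10^4/well) infected with stationary promastigotes at 1:10, 24 h at 33 °C then 24 h at 37 °C, 5% CO2, and washed free of promastigotes. Then 2-fold serial dilutions in triplicate for 48 h at 37 °C. Cells lysed with RPMI with 0.048% HEPES and 0.006% SDS, transformed in Schneider's 3 days at 26 °C, resazurin 3 h, fluorescence 535/590 nm.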

The test system of series [4] is Trypanosoma cruzi. Briefly: Trypanocidal activity against extracellular epimastigote stage of Trypanosoma cruzi CL-B5 assessed as reduction of parasite load after 72 hrs by CPRG-based colorimetric analysis.
Series [5] relates to Leishmania infantum. Briefly: Leishmanicidal activity against promastigote stage of Leishmania infantum MCAN/ES/96/BCN150 infected in BALB/c mouse assessed as reduction of parasite burden in liver at 5 mg/kg, ip qd administered for 5 days measured after 7 days by limiting dilution assay relative to untreated control. In kind it is functional. A digest of the protocol:
(§2)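 BALB/c mice infected intracardially under pentobarbital anaesthesia with 10^7 stationary L. infantum BCN150 promastigotes. From day 21 post-infection, dosed ip once daily for 5 days in 0.1 mL propylene glycol, with an untreated control group. Killed 7 days later; spleen and liver burdens by limiting dilution and expressed as % reduction versus controls.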

The nature of series [6]: Cytotoxicity against mouse J774 cells assessed as reduction of cell viability after 24 hrs by resazurin dye-based fluorometric analysis. A digest of the protocol:
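J774 macrophages in RPMI 1640 with 10% heat-inactivated FBS, seeded at 5 × 10^4 cells/well and attached 24 h at 37 °C, 5% CO2. Medium swapped for drug dilutions for 24 h. Then 2.5 mM resazurin stock added for 3 h, fluorescence read at 535 nm excitation / 590 nm emission. Triplicate; CC50 from probit analysis.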

The nature of series [7]: Selectivity index, ratio of CC50 for mouse J774 cells to IC50 for extracellular promastigote stage of Leishmania braziliensis 2903. In kind it is functional.
The subject of series [8] is Leishmania amazonensis. The experiment in a line: Leishmanicidal activity against extracellular promastigote stage of Leishmania amazonensis MHOM/Br/79/Maria assessed as reduction of parasite load after 48 hrs by resazurin dye-based fluorometric analysis. In kind it is functional, organism-based. As to conditions: Leishmania amazonensis, MHOM/Br/79/Maria, 48 h; read-out: IC50. In a few lines: (§3)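 Log-phase promastigotes cultured in Schneider's medium with 20% heat-inactivated FBS at 26 °C, 2.5 × 10^5 per well. DMSO-dissolved compounds added as 2-fold serial dilutions, final DMSO ≤0.2% (v/v), 48 h at 26 °C. Growth read by 2.5 mM resazurin stock, fluorescence 535/590 nm. Triplicate; IC50 by probit analysis.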

The next series relates to Leishmania braziliensis. The experiment in a line: Leishmanicidal activity against extracellular promastigote stage of Leishmania braziliensis 2903 assessed as reduction of parasite load after 48 hrs by resazurin dye-based fluorometric analysis. In kind it is functional, organism-based. As to conditions: Leishmania braziliensis, 2903, 48 h; read-out: IC50. In a few lines: as §3

Series [9] relates to Leishmania amazonensis. The experiment in a line: Leishmanicidal activity against intracellular amastigote stage of Leishmania amazonensis MHOM/Br/79/Maria infected in mouse J774 cells assessed as reduction of parasite load after 48 hrs by resazurin dye-based fluorometric analysis. In kind it is functional, organism-based. As to conditions: Leishmania amazonensis, MHOM/Br/79/Maria, J774, 48 h; read-out: IC50. In a few lines:
as §1

A further series relates to Leishmania guyanensis. Briefly: Leishmanicidal activity against extracellular promastigote stage of Leishmania guyanensis 141/93 assessed as reduction of parasite load after 48 hrs by resazurin dye-based fluorometric analysis. As to conditions: Leishmania guyanensis, 141/93, 48 h; read-out: IC50. In kind it is functional, organism-based. A digest of the protocol:
as §3

In series [10] the test system is Leishmania infantum. Briefly: Leishmanicidal activity against extracellular promastigote stage of Leishmania infantum MCAN/ES/96/BCN150 assessed as reduction of parasite load after 48 hrs by resazurin dye-based fluorometric analysis. As to conditions: Leishmania infantum, MCAN/ES/96/BCN150, 48 h; read-out: IC50. In kind it is functional, organism-based. A digest of the protocol:
as §3

Series [11] concerns Leishmania infantum. The experiment in a line: Leishmanicidal activity against promastigote stage of Leishmania infantum MCAN/ES/96/BCN150 infected in BALB/c mouse assessed as reduction of parasite burden in spleen at 5 mg/kg, ip qd administered for 5 days measured after 7 days by limiting dilution assay relative to untreated control. In kind it is functional. In a few lines: as §2

For the compound `Cc1cc2cc(NS(=O)(=O)c3ccccc3)ccc2[nH]1`, the Ratio CC50/IC50 in series [1] is more than 16.6; in series [7], more than 8.8. The 50% inhibitory concentration (IC50) entry in the series on Trypanosoma cruzi [2] was “Not Active”; in the series with Leishmania infantum [3], 47.3 µM; in the series on Trypanosoma cruzi [4] it was “Not Active”; in the series on Leishmania amazonensis [8], 15.4 µM; with Leishmania braziliensis, 29 µM; in the series with Leishmania amazonensis [9], 64.1 µM. Besides, the IC50 turned out to be 20.9 µM in the series on Leishmania guyanensis and 23.4 µM in the series on Leishmania infantum [10]. In addition, the outcome in the series with Leishmania infantum [5] and with Leishmania infantum [11] was inactive. Further, the CC50 at 24 h in series [6] is not below 300 µM.
